Data from ChEMBL document CHEMBL1138446, “The design, synthesis, and antiviral activity of monofluoro and difluoro analogues of 4'-azidocytidine against hepatitis C virus replication: the discovery of 4'-azido-2'-deoxy-2'-fluorocytidine and 4'-azido-2'-dideoxy-2',2'-difluorocytidine” (J Med Chem, 2009).

Legend:
Hepatitis C virus = experiment: Antiviral activity against HCV 1b infected in human 2209-23 cells by replicon assay; format: functional, organism-based, Hepacivirus hominis
[1] = Cytotoxicity against human 2209-23 cells assessed as cell viability by WST-1 assay; format: cell-based
Procedure, shortened: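 Viability of the same 2209-23 replicon cells was measured by the WST-1 assay. Values are reported as CC50.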

[2] = Antiproliferative activity against human 2209-23 cells assessed as [3H]thymidine incorporation by scintillation proximity assay; format: cell-based
Procedure, shortened: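 Proliferation of the GT-1b stable replicon line 2209-23 was measured as tritiated thymidine incorporation into cellular DNA by scintillation proximity assay. Values are reported as IC50.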

[3] = Inhibition of HCV NS5B polymerase-mediated RNA synthesis; parameters: species or system Hepacivirus hominis

| SMILES | EC50 (Hepatitis C virus) | EC50 [3] | CC50 [1] | IC50 [2] |
| --- | --- | --- | --- | --- |
| [N-]=[N+]=N[C@]1(CO)O[C@@H](n2ccc(N)nc2=O)[C@H](F)[C@@H]1O | 4.02 µM | – | > 100 µM | > 100 µM |
| [N-]=[N+]=N[C@]1(CO)O[C@@H](n2ccc(N)nc2=O)C(F)(F)[C@@H]1O | 0.066 µM | – | > 100 µM | – |
| Nc1ccn([C@@H]2O[C@H](CO)[C@@H](O)[C@@H]2F)c(=O)n1 | 0.114 µM | – | > 100 µM | 0.174 µM |
| [N-]=[N+]=N[C@]1(CO)O[C@@H](n2ccc(N)nc2=O)[C@@H](O)[C@@H]1O | 0.171 µM | – | > 1000 µM | > 100 µM |

Second part, led by results:

| EC50 (Hepatitis C virus) | EC50 [3] | SMILES | CC50 [1] | IC50 [2] |
| --- | --- | --- | --- | --- |
| > 100 µM | – | [N-]=[N+]=N[C@]1(CO)O[C@@H](n2ccc(N)nc2=O)[C@H](O)[C@@H]1F | > 100 µM | – |
| > 100 µM | – | [N-]=[N+]=N[C@]1(CO)O[C@@H](n2ccc(N)nc2=O)[C@H](O)[C@H]1F | > 100 µM | – |
| 1.28 µM | 1.28 µM | [N-]=[N+]=N[C@]1(CO)O[C@@H](n2ccc(N)nc2=O)[C@H](O)[C@@H]1O [4'-AZIDOCYTIDINE] | > 2000 µM | > 100 µM |
| 0.024 µM | – | [N-]=[N+]=N[C@]1(CO)O[C@@H](n2ccc(N)nc2=O)[C@@H](F)[C@@H]1O [RO-0622] | > 100 µM | > 100 µM |
